Data on three compounds can be found in paper PMC9299520 (Nature structural & molecular biology, 2022).

For assay [1], the target named is T1, 5-HT5AR (Homo sapiens, UniProt P47898). Nature of the assay: BRET1 miniGi recruitment assay. Type of assay: cell-based. Conditions: wild type 5-HT5AR. Put shortly:
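Transfected cells were plated after at least 24 h onto poly-lysine-coated plates in DMEM with 1% dialyzed FBS, at 40,000 cells/well, and left overnight. They were washed with HBSS/20 mM HEPES pH 7.4, then given coelenterazine h (5 μM final) and test compound dilutions with 0.3% BSA and 0.03% ascorbic acid. After 10 min at room temperature, emissions at 485 and 530 nm were read, and eYFP/Rluc BRET ratio was plotted against concentration.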
For orientation: In BRET a luciferase serves as donor, and the signal depends on an acceptor being close.

In assay [2] the target is T1, 5-HT5AR. Nature of the assay: BRET2 Gi1-activation assay, WT 5-HT5AR. Type of assay: cell-based. Conditions: normalized to % of 5-HT.
Assay [3] concerns the target mutant 5-HT5AR (Homo sapiens, UniProt P47898, E305A). Nature of the assay: BRET2 Gi1-activation assay, mutant 5-HT5ARs. The format is cell-based. Conditions: mutant E305A.
Assay [4] addresses mutant 5-HT5AR (Homo sapiens, UniProt P47898, S204C). Nature of the assay: BRET2 Gi1-activation assay, mutant 5-HT5ARs. Type of assay: cell-based. Conditions: mutant S204C.
Assay [5] deals with mutant 5-HT5AR. Nature of the assay: BRET2 Gi1-activation assay, mutant 5-HT5ARs. The format is cell-based, human. Conditions: for effect on Gi1 activation: mutants S204A and S204G.
The target in assay [6] is mutant 5-HT5AR (Homo sapiens, UniProt P47898, A227L). Nature of the assay: BRET2 Gi1-activation assay, mutant 5-HT5ARs. The format is cell-based. Conditions: mutant A227L versus WT.
Chain of mutant 5-HT5AR (Homo sapiens, UniProt P47898, A227L) (P47898 whole entry A227L): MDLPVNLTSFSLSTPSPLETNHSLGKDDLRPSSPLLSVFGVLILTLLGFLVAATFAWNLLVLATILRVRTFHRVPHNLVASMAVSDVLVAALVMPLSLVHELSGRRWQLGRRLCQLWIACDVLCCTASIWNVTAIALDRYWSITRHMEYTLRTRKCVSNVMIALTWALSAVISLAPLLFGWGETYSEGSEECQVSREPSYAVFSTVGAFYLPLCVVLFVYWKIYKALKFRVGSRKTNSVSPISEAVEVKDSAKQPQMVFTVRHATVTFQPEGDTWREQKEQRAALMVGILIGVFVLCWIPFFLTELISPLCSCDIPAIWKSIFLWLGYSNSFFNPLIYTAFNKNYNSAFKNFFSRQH

T1 sequence (P47898 whole entry): as the sequence (P47898 whole entry A227L) above, with L227A counted along it
Chain of mutant 5-HT5AR (Homo sapiens, UniProt P47898, S204C) (P47898 whole entry S204C): as the sequence (P47898 whole entry A227L) above, with S204C, L227A counted along it
Chain of mutant 5-HT5AR (Homo sapiens, UniProt P47898, E305A) (P47898 whole entry E305A): as the sequence (P47898 whole entry A227L) above, with L227A, E305A counted along it

`NCCc1c[nH]c2ccc(C(N)=O)cc12` [5-CT, 5-carboxamidotryptamine]: the miniGi recruitment result on 5-HT5AR [1] is on record as “unable to efficiently recruit miniGi”. The “agonist type for Gi signaling” value at 5-HT5AR [2] is on record as “full agonist”. In addition, the “effect on activation of Gi1 signaling” value at mutant 5-HT5AR [3] is recorded as “failed to show a large effect”. Moreover, the “effect on Gi1 activation” value at mutant 5-HT5AR [4] is “severely affected”; in the assay with mutant 5-HT5AR [5], “dramatically reduced the potency”.

On to `CC[C@@H](CO)NC(=O)[C@@H]1C=C2c3cccc4[nH]cc(c34)C[C@H]2N(C)C1` [methylergometrine], for which the “agonist type for Gi signaling” value on 5-HT5AR [2] is reported as “full agonist”.

Take `NCCc1c[nH]c2ccc(O)cc12` [5-HT, 5-hydroxytryptamine]: the “effect on Gi1 activation” value on mutant 5-HT5AR [4] is “severely affected”; with mutant 5-HT5AR [5], “modest effects on both the potency and efficacy”. Besides, the “improvement of potency of Gi1 activation” value in the assay with mutant 5-HT5AR [5] ({}) was “more than 30 fold”. For the same compound, the “increase of efficacy of Gi1 activation” value on mutant 5-HT5AR [6] was found to be 20%.
